Assay results of several laboratories.
Converted amounts (≈) assume the structure as drawn.
Organism: Candida albicans

SMILES | effect on | strain | time | quantity | result
NOCC(=O)O | microbial growth | 28A |  | MIC | 1000 µg/mL
COc1ccccc1Cc1cc(C)cc(=O)n1O | microbial growth | ATCC90028 |  | MIC80 | 2.7 µM (≈ 0.662 µg/mL)
CCCCCOc1ccc(-c2cc(-c3ccc(C(=O)N[C@H]4C[C@@H](O)[C@@H](O)NC(=O)[C@@H]5[C@@H](O)[C@@H](C)CN5C(=O)[C@H]([C@H](O)CC(N)=O)NC(=O)[C@H]([C@H](O)[C@@H](O)c5ccc(O)c(OS(=O)(=O)O)c5)NC(=O)[C@@H]5C[C@@H](O)CN5C(=O)[C@H]([C@@H](C)O)NC4=O)cc3)no2)cc1 | microbial growth |  |  | MIC50 | 0.01 µg/mL (≈ 0.00787 µM)
Cc1cc(Cc2ccc(Cl)cc2)n(O)c(=O)c1 | microbial growth | ATCC90028 |  | MIC80 | 1.7 µM (≈ 0.424 µg/mL)
C=C1C(=O)O[C@@H](CCCCCCCCCCCCC)[C@@H]1C(=O)O | microbial growth | 28A |  | MIC | 64 µg/mL
OC(Cn1cncn1)(Cn1cncn1)c1ccc(F)cc1F | microbial killing |  |  | MFC | 40 µM (≈ 12.3 µg/mL)
Cc1cc(CC2CCCCC2)n(O)c(=O)c1 | microbial growth | ATCC90028 |  | MIC80 | 1.5 µM (≈ 0.332 µg/mL)
C[C@@H]1[C@H](O)[C@@H](C)/C=C/C=C/C=C/C=C/C=C/C=C/C=C/[C@H](O[C@@H]2O[C@H](C)[C@@H](O)[C@H](N)[C@@H]2O)C[C@@H]2O[C@](O)(C[C@@H](O)C[C@@H](O)[C@H](O)CC[C@@H](O)C[C@@H](O)CC(=O)O[C@H]1C)C[C@H](O)[C@H]2C(=O)O | microbial growth | ATCC90028 |  | IC50 | 0.13 µg/mL (≈ 0.141 µM)
O=C(NCc1ccc2c(c1)OCO2)c1ccc(Br)cc1F | microbial growth | ATCC10231 | 72 h | MIC | > 200 µM
